Experimental data pooled from the literature.
Lines come from different studies, so protocols differ.
Target: Death-associated protein kinase 2 (DAPK2, Homo sapiens, UniProt Q9UIK4)

`CN1CC(Oc2cnc(C#N)cc2-c2ccn3nc(NC(=O)C4CC4)cc3c2)C1` has an inhibition of 0% (enzyme activity; inhibitor; 1 µM).
`CNC(=O)c1cc(Oc2ccc(NC(=O)Nc3ccc(Cl)c(C(F)(F)F)c3)cc2)ccn1` gave an inhibition of 6% (enzyme activity; inhibitor; 10 µM).
`COc1cc(Cl)c(C(=O)N[C@@H](CN[C@H]2CC[C@@H](N)CC2)Cc2ccc(C#N)cc2)cc1-c1ccc(CN[C@H](C)c2ccc(C)cc2)o1` gave a remaining activity of 123% (enzyme activity; inhibitor; 1 µM).
`C[C@@H]1CN(c2cc(-c3nn(C)c4ccc(OC5(C)CC5)cc34)ncn2)C[C@H](C)O1` has a remaining binding of 89% (cell-free assay; competition with immobilised ligand; 1 µM).
For `N#CCCc1ccc2c(c1)-c1[nH]c3ccc([N+](=O)[O-])cc3c1CC(=O)N2`, the remaining signal was 96.5% (cell-free assay; 0.5 µM).
For `CN(C)C(=O)Cn1cc(-c2nc([C@@](C)(c3ccc(-c4cnc(N)nc4)cc3)C3CC3)no2)cn1`, the remaining binding was 100% (cell-free assay; competition with immobilised ligand; 1 µM).
The remaining activity of `CCCOc1ccc(OC)c(F)c1C(=O)c1ccc(C(=O)N[C@@H]2CNC[C@H]2NC(=O)c2ccc3[nH]ncc3c2)cc1` is reported as 84% (enzyme activity; inhibitor; 10 µM).
`CO[C@@H](C)c1c(Nc2ccc([C@@H](N(C)C(=O)C3CCS(=O)(=O)CC3)C(F)(F)F)cc2)cnc2cc(Cl)nn12` gave a remaining binding of 41% (binding; competition with immobilised ligand; 1 µM).
The remaining signal of `Cc1ccc(NC(=O)c2ccc(C)c(C(F)(F)F)c2)cc1C#Cc1nn(C2CCC(O)CC2)c2ncnc(N)c12` (stereo not shown) is reported as 95% (cell-free assay; 10 µM).
For `CC(C)(O)c1cncc(-c2nc3ccc(F)cc3n2C2CC2)c1`, the remaining binding was 100% (cell-free assay; competition with immobilised ligand; 1 µM).
With `N[C@H]1CCN(c2nccc(-c3cnn4ncccc34)n2)C1` the remaining binding was 98% (binding; 1 µM).
`Cc1cnc(NC2CCOCC2)nc1-n1cnc(C(=O)NC(CN)c2cc(F)cc(Cl)c2)c1` (stereo not shown) has a remaining activity of 108% (enzyme activity; inhibitor; radiometric; 1 µM).
With `Cc1ccc(Nc2nccc(N(C)c3ccc4c(C)n(C)nc4c3)n2)cc1S(N)(=O)=O` the inhibition was -4% (enzyme activity; inhibitor; 10 µM).
The remaining binding of `COc1cc(-c2cn(C3CCc4c(F)cccc4N(CC(F)(F)F)C3=O)nn2)ccc1-n1cnc(C)c1` (stereo not shown) is reported as 100% (cell-free assay; competition with immobilised ligand; 1 µM).
With `Cc1cc(NC(=O)c2cccc3cc(-c4cccc5[nH]nc(N)c45)ccc23)ccc1F` the activity vs control was 96% (enzyme activity; inhibitor; 0.1 µM).
`CC(C)(C)c1nc(-c2cccc(NS(=O)(=O)c3c(F)cccc3F)c2F)c(-c2ccnc(N)n2)s1` has a remaining activity of 92% (enzyme activity; inhibitor; radiometric; 1 µM).
